Experimental data as given in article PMC7340117 (SLAS discovery : advancing life sciences R & D, 2019).
Values after ≈ are worked out from the molar mass of the structure shown. Like-named read-outs stand apart in the source and are kept apart here.

Key:
[1] = biological target: T1, human fumarate hydratase (Homo sapiens, UniProt P07954); experiment: fluorescence-based FH assay coupled to MDH/diaphorase/resazurin; assay type: biochemical; details: for activity in FH assay (in words): human FH assay with fumarate; for Emax: read-out: Efficacy
T1 sequence (P07954 45-510): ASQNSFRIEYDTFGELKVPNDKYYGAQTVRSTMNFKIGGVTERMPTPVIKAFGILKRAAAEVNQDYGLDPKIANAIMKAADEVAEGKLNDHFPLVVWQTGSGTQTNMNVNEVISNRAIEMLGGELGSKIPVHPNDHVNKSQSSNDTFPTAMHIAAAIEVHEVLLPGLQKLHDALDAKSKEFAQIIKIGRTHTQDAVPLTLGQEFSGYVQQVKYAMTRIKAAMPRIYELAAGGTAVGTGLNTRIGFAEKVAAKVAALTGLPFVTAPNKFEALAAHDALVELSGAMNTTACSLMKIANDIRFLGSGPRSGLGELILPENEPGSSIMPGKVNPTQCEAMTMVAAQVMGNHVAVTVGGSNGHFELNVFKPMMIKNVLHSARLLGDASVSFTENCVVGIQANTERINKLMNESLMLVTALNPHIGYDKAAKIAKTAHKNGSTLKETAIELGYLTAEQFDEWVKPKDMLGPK

[2] = Amplex red REDOX assay
Summary of the method: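 Test compound (20 nL) was pinned into HBSS (1.26 mM CaCl2, 0.49 mM MgCl2, 1 g/L D-glucose), and background fluorescence was read (ex/em 525/598 nm). An equal volume of 2X Amplex Red mix (100 µM Amplex Red, 200 µM DTT, 2 U/mL HRP in HBSS) was added. After 15 min at room temperature the plate was re-read; ΔRFU = 15 min − 0 min. DMSO was the negative control; walrycin B and […] were positive controls.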

[3] = biological target: T2, L-malate dehydrogenase from pig heart (Sus scrofa, UniProt P00346); experiment: malate dehydrogenase; assay type: biochemical; details: read-out: Km value for MDH enzyme; 10 IU/ml MDH, 5 min, room temperature
T2 sequence (P00346 25-338): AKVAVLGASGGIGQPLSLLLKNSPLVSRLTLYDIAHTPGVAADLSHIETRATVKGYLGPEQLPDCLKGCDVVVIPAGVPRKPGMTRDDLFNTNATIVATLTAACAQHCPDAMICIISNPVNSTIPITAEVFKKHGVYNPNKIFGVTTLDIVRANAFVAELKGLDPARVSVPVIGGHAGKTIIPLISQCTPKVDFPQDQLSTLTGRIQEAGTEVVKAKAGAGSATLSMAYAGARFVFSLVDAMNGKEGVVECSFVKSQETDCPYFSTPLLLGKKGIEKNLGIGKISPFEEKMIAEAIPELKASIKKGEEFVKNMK

[4] = rat microsomal stability assay; assay type: in vitro ADME; details: liver microsomes
[5] = parallel artificial membrane permeability assay; assay type: in vitro ADME
[6] = aqueous kinetic solubility assay; assay type: physicochemical; details: aqueous medium, kinetic from dmso stock
[7] = biological target: T1, human fumarate hydratase; experiment: microscale thermophoresis; assay type: binding
Summary of the method: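 Recombinant C-terminally His-tagged human FH (200 nM) was labelled with RED-tris-NTA dye (100 nM) in PBS-T pH 7.4, mixed 1:1 for 30 min at RT, and spun 15,000 x g. Compound: 16-point 1:2 DMSO series from 10 mM, diluted 20-fold in PBS-T, mixed 1:1 with protein (50 nM FH), 2–3 min RT. Settings: LED 40%, MST 40%/60%, laser 30 s on. Kd taken from cold/hot regions.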

[8] = biological target: T1, human fumarate hydratase; experiment: FH assay without fumarate; assay type: biochemical; details: no fumarate added
[9] = biological target: T3, malate dehydrogenase (Sus scrofa, UniProt P00346); experiment: MDH assay without malate; assay type: biochemical, pig; details: no malate added
T3 sequence (P00346 25-338): T2 sequence (P00346 25-338)

With Cn1c(=O)c2c(-c3ccccc3)n(CCCO)cc2n(C)c1=O [NCGC00141286] the “activity in FH assay (in words)” value [1] was “inactive”.

In the case of O=C1C(Cl)=C(Cl)C(=O)C(Cl)=C1Cl [Chloranil], the “redox activity in amplex red assay (in words)” value (shortened to “redox activity”) [2] is reported as “strong REDOX activity”.

O=C(O)CC(O)C(=O)O (centres unmarked) [malate] gave a Km [3] of 225 ± 30 µM.

COc1ccc(CCn2cc3c(c2-c2ccc(Br)cc2)c(=O)n(C)c(=O)n3C)cc1OC [NCGC00117695, 5-(4-bromophenyl)-6-(3,4-dimethoxyphenethyl)-1,3-dimethyl-1,6-dihydro-2H-pyrrolo[3,4-d]pyrimidine-2,4(3H)-dione] showed an AC50 [1] of 31.5 µM and an Emax [1] of 79.5%.

With Cn1c(=O)c2c(-c3ccc(Cl)cc3)n(Cc3ccc(Cl)cc3)cc2n(C)c1=O [NCGC00115664, 6-(4-chlorobenzyl)-5-(4-chlorophenyl)-1,3-dimethyl-1,6-dihydro-2H-pyrrolo[3,4-d]pyrimidine-2,4(3H)-dione] the AC50 [1] was 17.7 µM and the Emax [1] was 52%.

Molecule Cn1c(=O)c2c(-c3ccccc3Cl)n(Cc3ccc(Cl)cc3)cc2n(C)c1=O [NCGC00115668, 6-(4-chlorobenzyl)-5-(2-chlorophenyl)-1,3-dimethyl-1,6-dihydro-2H-pyrrolo[3,4-d]pyrimidine-2,4(3H)-dione] has an AC50 [1] of 15.8 µM and an Emax [1] of 45.5%.

With Cn1nc(-c2ccc(C(F)(F)F)cc2)nc2c(=O)n(C)c(=O)nc1-2 [Walrycin B] the “redox activity” value [2] was “weak” and the “redox activity” value ([2]; listed as walrycin B) was “weak REDOX activity”.

Cn1c(=O)c2c(-c3ccc(Br)cc3)n(CCc3ccccc3)cc2n(C)c1=O [NCGC00117693, 5-(4-bromophenyl)-1,3-dimethyl-6-phenethyl-1,6-dihydro-2H-pyrrolo[3,4-d]pyrimidine-2,4(3H)-dione] showed an AC50 [1] of 7.06 µM, an Emax [1] of 63.7% and a half-life [4] of 1.23 min. For the same molecule, the “PAMPA permeability pH 5” value [5] was 590 1×10–6 cm/s, the “PAMPA Permeability pH 7.4” value [5] was “Not conclusive” and the solubility [6] was 14.7 µg/mL (≈ 33.5 µM).

O=C(O)/C=C/C(=O)O [fumarate, reference compound] gave a Km ([1]; read-out: Km value for FH enzyme, 10 nM FH, 15 min, room temperature) of 41 ± 1.1 µM.

Molecule CCCCn1cc2c(c1-c1ccc(Br)cc1)c(=O)n(C)c(=O)n2C [NCGC00117675, 5-(4-bromophenyl)-6-butyl-1,3-dimethyl-1,6-dihydro-2H-pyrrolo[3,4-d]pyrimidine-2,4(3H)-dione] has an AC50 [1] of 9.98 µM, an Emax [1] of 79% and a Kd [7] of 23.3 µM. For the same molecule, the half-life [4] was 7.68 min, the “PAMPA permeability pH 5” value [5] was 1,194 1×10–6 cm/s and the “PAMPA Permeability pH 7.4” value [5] was 1,507 1×10–6 cm/s. The “PAMPA permeability at pH 7.4 (in words)” value [5] was “high permeability” and the solubility [6] was under 1 µg/mL.

Cn1c(=O)c2c(-c3ccccc3Br)n(Cc3ccccc3)cc2n(C)c1=O [NCGC00117701, 6-benzyl-5-(2-bromophenyl)-1,3-dimethyl-1,6-dihydro-2H-pyrrolo[3,4-d]pyrimidine-2,4(3H)-dione] showed an AC50 [1] of 28.1 µM and an Emax [1] of 78.1%.

In the case of CCCCCn1cc2c(c1-c1ccc(Cl)cc1)c(=O)n(C)c(=O)n2C [NCGC00115666, 5-(4-chlorophenyl)-1,3-dimethyl-6-pentyl-1,6-dihydro-2H-pyrrolo[3,4-d]pyrimidine-2,4(3H)-dione], the AC50 [1] is reported as 5.61 µM and the Emax [1] is reported as 35%.

In the case of O=C(O)C(O)C(O)C(=O)O (centres unmarked) [tartrate], the “signal in FH assay in the absence of fumarate (in words)” value [8] is reported as “can drive both enzymes” and the “signal in MDH assay in the absence of malate (in words)” value [9] is reported as “can drive both enzymes”.

CCCCCn1cc2c(c1-c1ccc(Br)cc1)c(=O)n(C)c(=O)n2C [NCGC00117671, 5-(4-bromophenyl)-1,3-dimethyl-6-pentyl-1,6-dihydro-2H-pyrrolo[3,4-d]pyrimidine-2,4(3H)-dione] gave an AC50 [1] of 7.93 µM, an Emax [1] of 60.1% and a half-life [4] of 6.39 min. The “PAMPA permeability pH 5” value [5] was 945.87 1×10–6 cm/s, the “PAMPA Permeability pH 7.4” value [5] was “Not conclusive” and the solubility [6] was under 1 µg/mL.

For O=C([O-])C(O)C(O)C(=O)[O-].[K+].[Na+] (centres unmarked) [Potassium sodium tartrate, reference compound], the “activity in FH assay (in words)” value [1] was “increased activity”.

With Cn1c(=O)c2c(-c3ccccc3Br)n(CCc3ccccc3)cc2n(C)c1=O [NCGC00117727, 5-(2-bromophenyl)-1,3-dimethyl-6-phenethyl-1,6-dihydro-2H-pyrrolo[3,4-d]pyrimidine-2,4(3H)-dione] the AC50 [1] was 25.1 µM and the Emax [1] was 70%.

Cn1c(=O)c2c(-c3ccc(Cl)cc3)n(CCc3ccccc3)cc2n(C)c1=O [NCGC00102736, 5-(4-chlorophenyl)-1,3-dimethyl-6-phenethyl-1,6-dihydro-2H-pyrrolo[3,4-d]pyrimidine-2,4(3H)-dione] showed an AC50 [1] of 8.89 µM, an Emax [1] of 79.4% and a Kd [7] of 18.3 µM. For the same molecule, the half-life [4] was 1.11 min, the “PAMPA permeability pH 5” value [5] was 762.26 1×10–6 cm/s and the “PAMPA Permeability pH 7.4” value [5] was 1,224.00 1×10–6 cm/s. The “PAMPA permeability at pH 7.4 (in words)” value [5] was “high permeability” and the solubility [6] was 2.15 µg/mL (≈ 5.46 µM).

CCCCn1cc2c(c1-c1ccc(Cl)cc1)c(=O)n(C)c(=O)n2C [NCGC00115662, 6-butyl-5-(4-chlorophenyl)-1,3-dimethyl-1,6-dihydro-2H-pyrrolo[3,4-d]pyrimidine-2,4(3H)-dione] gave an AC50 [1] of 25.1 µM and an Emax [1] of 60.5%.

Work on CCCCCn1cc2c(c1-c1ccccc1Br)c(=O)n(C)c(=O)n2C [NCGC00117699, 5-(2-bromophenyl)-1,3-dimethyl-6-pentyl-1,6-dihydro-2H-pyrrolo[3,4-d]pyrimidine-2,4(3H)-dione] yielded an AC50 [1] of 31.5 µM and an Emax [1] of 49.7%.
